This sample holds only a part of the variants without activity.
B1: tRNA (parent)
chain: GUUCCGUUGGCGUAAUGGUAACGCGUCUCCCUCCUAAGGAGAAGACUGCGGGUUCGAGUCCCGUACGGAACG

Variants of: B1
Test: yeast fitness relative to wild type (ratio to wild type); higher = fitter; tRNA-Arg(CCU), competitive growth, 37 C, YPD
In short: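 Variants of the tRNA-Arg(CCU) gene were chemically synthesised with a 3% per-site mutation rate across 69 sites and placed at the native genomic locus in Saccharomyces cerevisiae. Six parallel replicates of the pooled strains were competed in YPD at 37°C for 24 hours, and gene amplicons from the start and end populations were read by 100-nucleotide paired-end sequencing. Darwinian fitness relative to wild type was derived from changes in genotype frequencies. Genotypes required ≥ 100 starting reads, and estimates < 0.5 were set to 0.5.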
With C34U C46U U64A the yeast fitness was 0.642. Variant U3A U19A C46A G56A has a yeast fitness of 0.564. C34A A57U G67C gave a yeast fitness of 0.605. C5A G38A showed a yeast fitness of 0.664. In the case of A20G C34G G41C, the yeast fitness is reported as at most 0.5. C31U C33G G50C gave a yeast fitness of 0.508. Variant C27G G41A A57G has a yeast fitness of 0.746. With C27G A43C A65U G67U the yeast fitness was at most 0.5. For A15C C55U, the yeast fitness was 0.625. In the case of A45C C49U G63A, the yeast fitness is reported as 0.74. In the case of C55A C61A, the yeast fitness is reported as 0.579. U19G C22U C31U A40U G67A showed a yeast fitness of 0.637. With G17C U32A C46A the yeast fitness was 0.582. U7G U13C A37U C60G showed a yeast fitness of at most 0.5. C4U G23C A40U A42G A45G G51C C61U showed a yeast fitness of at most 0.5. For U13C U19A A42C G50C, the yeast fitness was 0.619. G12A G50U gave a yeast fitness of 0.842. With U3G G6A G17C C31G the yeast fitness was at most 0.5. With G18C U26C U28A A65U the yeast fitness was at most 0.5. G6A C24U A37G C61G C66U A69U gave a yeast fitness of at most 0.5. Work on C30A G67U yielded a yeast fitness of 0.671. With C11G A15U A21G G38C the yeast fitness was 0.604. In the case of G9C C24G C29G C55U A70G, the yeast fitness is reported as at most 0.5. Variant U3C C11U G56A has a yeast fitness of 0.742. Variant C31U A36C G41A has a yeast fitness of at most 0.5. C22G G39C A43U G44A U47C G58C gave a yeast fitness of at most 0.5. In the case of A21G G56A G67A, the yeast fitness is reported as 0.654. Work on U13C A43U C66U yielded a yeast fitness of 0.705. Variant C5G C30A A36G A45C A69U has a yeast fitness of at most 0.5. For G9A U16C C30G C34G A40G C61G A69G, the yeast fitness was at most 0.5. Variant U16C A42C U53A has a yeast fitness of at most 0.5. Work on C4G C62U A69U yielded a yeast fitness of 0.672. With G12A C30U U47A G67C the yeast fitness was at most 0.5. Work on G10C G25C G38C A40G A42G yielded a yeast fitness of at most 0.5. In the case of C34A G41A C55G, the yeast fitness is reported as at most 0.5. U26A C31U G48A A65G showed a yeast fitness of 0.683. For G12U G38A G52A G56C, the yeast fitness was at most 0.5. In the case of U16A C29G C30U A40U A70G, the yeast fitness is reported as at most 0.5. With G38A C62A the yeast fitness was 0.742. C31G G44C G67C showed a yeast fitness of at most 0.5. For C24G C33U A37U C49G U64C, the yeast fitness was at most 0.5. For U8G C27A C61A G67A, the yeast fitness was at most 0.5. C22G G25C A43G gave a yeast fitness of 0.584. For C5U C11A C24G C27G A36U G38C C60A C66A, the yeast fitness was at most 0.5. In the case of C5A C55A A69C, the yeast fitness is reported as at most 0.5. Work on G67U A70G yielded a yeast fitness of 0.822. Variant C29G G41A C61U has a yeast fitness of 0.531. For U3C C11U, the yeast fitness was 1.06. U8G G12A A37C A43U C66A A70C showed a yeast fitness of 0.597. A15C G48A gave a yeast fitness of 0.946. In the case of U2A C5G G38C, the yeast fitness is reported as at most 0.5. C33G G41C A43C showed a yeast fitness of at most 0.5. For C24U C27A C30G, the yeast fitness was at most 0.5. For C4U G38A, the yeast fitness was 0.919. Variant A20C A40G has a yeast fitness of 0.647. Work on U13G C24U G56A yielded a yeast fitness of 0.612. Work on U16G C22U C62U yielded a yeast fitness of 0.645. With U3C C11G A57G the yeast fitness was at most 0.5. With C4A G6A U16C G38A G58C C66U the yeast fitness was at most 0.5. Variant U19G U26A U28C has a yeast fitness of at most 0.5. Work on G38C C46A U59C G68A yielded a yeast fitness of at most 0.5. With A37G U54A the yeast fitness was at most 0.5. Variant U32G A42G C46U G51A has a yeast fitness of at most 0.5. For G9C A14G U16G G23A C33A G44A C66U, the yeast fitness was at most 0.5. In the case of A14U G25C G39C U54G A65U, the yeast fitness is reported as at most 0.5. U13A A40C A69G gave a yeast fitness of 0.629. Variant C24G C49G C55A has a yeast fitness of at most 0.5. U2G C4U C34G showed a yeast fitness of at most 0.5. Variant G25C C29U A45C G58A has a yeast fitness of at most 0.5. Variant U3A C24G C60G has a yeast fitness of 0.645. In the case of C27U U32A C66U G67C, the yeast fitness is reported as 0.598. G25C G41C A70C showed a yeast fitness of 0.559. C33G A43G U59A showed a yeast fitness of at most 0.5. In the case of G12A A15U C22A U26A C33G G38C G41C A43C U47G G67C, the yeast fitness is reported as at most 0.5. For A14U C55A A65C, the yeast fitness was at most 0.5. C33U G48A gave a yeast fitness of 0.678. For G48A C62U A70U, the yeast fitness was 0.824. Work on U7A C27G C34U yielded a yeast fitness of at most 0.5. C4U A21C C30A C31G U32C G41C C55U gave a yeast fitness of at most 0.5. With U32A A70U the yeast fitness was 0.857. A15U C22U U54C showed a yeast fitness of 0.754. Work on A15U G67A yielded a yeast fitness of 0.654. G6A C31G A65G showed a yeast fitness of 0.547.
